This is an account of results in ChEMBL document CHEMBL4602675, “The Marine Natural Product Manzamine A Inhibits Cervical Cancer by Targeting the SIX1 Protein” (J Nat Prod, 2020).

The test system of data set [1] is HeLa. Put plainly: Cell cycle arrest in human HeLa cells assessed as accumulation at G0/G1 phase at 4 uM after 72 hrs by propidium iodide staining based flow cytometric analysis (reference value: 76.4%). Type of data set: functional. A digest of the protocol: (§1)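 Cells in DMEM/10% FBS at 37 °C, 5% CO2 were given 4 μM for 24, 48 or 72 h, with DMSO as control. After trypsinization they were fixed in chilled 70% ethanol on ice for 30 min, treated with RNase A (1 mg/mL) for 30 min at room temperature, and stained with PI (20 μg/mL). At least 10 000 events were read by flow cytometry to give sub-G1, G0/G1, S and G2/M fractions; mean ± SEM.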
Background: Flow cytometry measures light scatter and fluorescence of single cells or particles in a stream.

The test system of data set [2] is C-33-A. Description: Induction of apoptosis in human C33A cells assessed as viable cells at 4 uM after 24 hrs by Annexin V-FITC/PI double staining based flow cytometric analysis (reference value: 93.3%). The format is functional. The conditions noted are these: read-out: Activity.
In data set [3] the test system is HeLa. Description: Inhibition of colony formation in human HeLa cells at 2 to 4 uM afer 1 week by crystal violet staining based assay. Type of data set: functional, cell-based. A digest of the protocol:
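Cells were grown in DMEM with 10% FBS, seeded at 1 × 10^3 cells/ml in six-well plates, incubated overnight, then exposed to 2 or 4 μM at 37 °C under 5% CO2 for one week. Colonies were fixed with 4% paraformaldehyde, stained with 0.5% crystal violet and photographed.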

In the next data set the test system is Ca-Ski. Put plainly: Induction of apoptosis in human CaSki cells assessed as apoptotic cells at 4 uM after 48 hrs by Annexin V-FITC/PI double staining based flow cytometric analysis (reference value: […]). Type of data set: functional.
Data set [4] concerns the target Protein E6 (Human papillomavirus 16) (UniProt P03126). Put plainly: Inhibition of Human papillomavirus type16 derived E6 in human SiHa cells assessed as increase in p21 protein expression at 2 to 4 uM after 48 hrs by Western blot analysis. The format is cell-based. The procedure, abridged: (§2)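 Cells were seeded at 1 × 10^6 per 100 mm dish and treated next day with 2 or 4 μM for 48 h. They were trypsinised, PBS-washed and lysed in RIPA with protease inhibitors. Equal protein was run on SDS-PAGE and transferred to PVDF. Primary antibodies were used at 1:500, with BSA 3% for blocking and antibodies for CK2α, Rb and pRb, otherwise 5% milk in TBST. HRP secondary at 1:2000, chemiluminescence detection.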
(In general: In western blotting, separated proteins are transferred to a membrane and probed.)

Data set [5] concerns HeLa. Description: Induction of apoptosis in human HeLa cells assessed as apoptotic cells at 4 uM after 48 hrs by Annexin V-FITC/PI double staining based flow cytometric analysis (reference value: 19.3%). The format is functional.
The subject of data set [6] is HeLa. Put plainly: Cell cycle arrest in human HeLa cells assessed as accumulation at Sub G1 phase at 4 uM after 48 hrs by propidium iodide staining based flow cytometric analysis (reference value: 2.1%). The format is functional. A digest of the protocol:
as §1

Data set [7] deals with T1, Protein E7 (Human papillomavirus 16) (UniProt P03129).
T1 sequence (whole entry): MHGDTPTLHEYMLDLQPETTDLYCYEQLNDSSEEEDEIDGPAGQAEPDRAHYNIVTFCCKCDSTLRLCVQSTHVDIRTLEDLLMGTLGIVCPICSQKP
Put plainly: Inhibition of Human papillomavirus type16 derived E7 in human CaSki cells assessed as decrease in phosphorylation of Rb at 2 to 4 uM after 48 hrs by Western blot analysis. The conditions noted are these: Ca-Ski. Type of data set: cell-based. A digest of the protocol: as §2

The target in data set [8] is Casein kinase II subunit alpha (Homo sapiens) (UniProt P68400). Put plainly: Potency index, ratio for inhibition activity of apigenin to test compound for inhibition of CK2alpha in human HeLa cells after 48 hrs by Western blot analysis. The format is cell-based. A digest of the protocol:
(§3)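 Cells plated at 1 × 10^6 per 100 mm dish and treated next day for 48 h with test compound (2 or 4 μM) or apigenin (10, 20 or 40 μM). RIPA lysates with protease inhibitors; equal protein loaded for SDS-PAGE, then PVDF transfer. Blocked in 5% milk/TBST (3% BSA for CK2α); anti-SIX1 or anti-CK2α 1:500, HRP secondary 1:2000; chemiluminescent detection.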

Data set [9] concerns C-33-A. Description: Cell cycle arrest in human C33A cells assessed as accumulation at G0/G1 phase at 4 uM after 72 hrs by propidium iodide staining based flow cytometric analysis (reference value: 60%). The format is functional. The procedure, abridged:
as §1

For the next data set, the system named is Keratinocyte. Description: Cytotoxicity against human Keratinocytes assessed as reduction in cell viability 2 to 4 uM incubated up to 72 hrs by CellTiter-Glo assay. The format is cell-based.
The subject of data set [10] is C-33-A. Put plainly: Cell cycle arrest in human C33A cells assessed as increase in p53 protein expression at 2 to 4 uM after 48 hr by Western lot analysis. The format is functional, cell-based. The procedure, abridged: (§4)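 Western blot. 1 × 10^6 cells were seeded per 100 mm dish and exposed the next day to 2 or 4 μM for 48 h. Cells were trypsinized and lysed in RIPA buffer with protease inhibitors. Equal protein was run on SDS-PAGE and transferred to PVDF, which was blocked in 5% milk/TBST. Anti-p53 and anti-p21 (also GAPDH) were used at 1:500 and HRP secondary at 1:2000; chemiluminescent detection.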

For data set [11], the system named is C-33-A. Description: Cell cycle arrest in human C33A cells assessed as increase in p21 protein expression at 2 to 4 uM after 48 hr by Western lot analysis. The format is functional, cell-based. A digest of the protocol:
as §4

Data set [12] is described as follows: Toxicity in po dosed rat. Type of data set: organism-based. The conditions noted are these: in vivo.
Data set [13] relates to HeLa. Description: Cell cycle arrest in human HeLa cells assessed as accumulation at G2/M phase at 4 uM after 48 hrs by propidium iodide staining based flow cytometric analysis (reference value: 16.2%). The format is functional.
Data set [14] deals with Casein kinase II subunit alpha (Homo sapiens) (UniProt P68400). Put plainly: Potency index, ratio for inhibition activity of apigenin to test compound for inhibition of CK2alpha in human C33A cells after 48 hrs by Western blot analysis. The format is cell-based. The conditions noted are these: C-33-A. A digest of the protocol: as §3
The subject of data set [15] is SiHa. Description: Effect on total-Rb in human SiHa cells assessed decrease in Rb protein level at 2 to 4 uM after 48 hrs by Western blot analysis. Type of data set: ADME, cell-based. A digest of the protocol:
as §2

Data set [16] concerns HeLa. Put plainly: Antiproliferative activity against human HeLa cells assessed as reduction in cell viability after 48 hrs by CellTiter-Glo assay. Type of data set: functional, cell-based. A digest of the protocol: (§5)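 ATP-based luminescent viability readout. Cells were grown in DMEM with 10% FBS, 2 mM L-glutamine and penicillin-streptomycin at 37 °C, 5% CO2. 2 × 10^4 cells/well were seeded, then exposed the next day to 0–40 μM for 24, 48 or 72 h. % viability = 100 × treated/control. IC50 was fitted from a sigmoid dose-response curve. Run at least three times in quadruplicate; mean ± SEM.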
A general note: ATP-based viability assays read luminescence as a measure of living cells.

Data set [17] deals with C-33-A. Description: Cell cycle arrest in human C33A cells assessed as accumulation at Sub G1 phase at 4 uM after 24 hrs by propidium iodide staining based flow cytometric analysis (reference value: 0.7%). Type of data set: functional. The procedure, abridged:
as §1

Data set [18] has as its target T1, Protein E7 (Human papillomavirus 16). Description: Inhibition of Human papillomavirus type16 derived E7 in human CaSki cells assessed as decrease in cyclin-D1 protein expression at 2 to 4 uM after 48 hrs by Western blot analysis. The format is cell-based. The note with it: Ca-Ski. A digest of the protocol: as §2
Data set [19] has as its system SiHa. Description: Induction of apoptosis in human SiHa cells assessed as late apoptotic cells at 4 uM after 48 hrs by Annexin V-FITC/PI double staining based flow cytometric analysis (reference value: 2.3%). Type of data set: functional.
In data set [20] the test system is C-33-A. Description: Cell cycle arrest in human C33A cells assessed as accumulation at G2/M phase at 4 uM after 48 hrs by propidium iodide staining based flow cytometric analysis (reference value: 26.7%). The format is functional. A digest of the protocol: as §1
Data set [21] has as its system C-33-A. Put plainly: Antiproliferative activity against human C33A cells assessed as reduction in cell viability after 24 hrs by CellTiter-Glo assay. Type of data set: functional, cell-based. A digest of the protocol:
as §5

Active and inactive are the calls of the source. The rule behind the calls is not given here.

Sequence of Casein kinase II subunit alpha (Homo sapiens) (P68400 whole entry, looked up): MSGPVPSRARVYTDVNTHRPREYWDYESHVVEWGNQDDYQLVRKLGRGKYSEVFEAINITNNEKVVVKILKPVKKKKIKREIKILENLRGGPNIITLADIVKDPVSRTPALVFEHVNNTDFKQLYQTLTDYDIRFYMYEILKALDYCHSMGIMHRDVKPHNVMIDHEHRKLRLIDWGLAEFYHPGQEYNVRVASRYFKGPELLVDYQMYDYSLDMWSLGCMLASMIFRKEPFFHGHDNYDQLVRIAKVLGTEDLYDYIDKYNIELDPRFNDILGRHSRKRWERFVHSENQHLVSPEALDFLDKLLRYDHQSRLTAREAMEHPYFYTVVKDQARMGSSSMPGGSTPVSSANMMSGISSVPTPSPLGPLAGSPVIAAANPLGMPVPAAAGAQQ
Sequence of Protein E6 (Human papillomavirus 16) (P03126 whole entry): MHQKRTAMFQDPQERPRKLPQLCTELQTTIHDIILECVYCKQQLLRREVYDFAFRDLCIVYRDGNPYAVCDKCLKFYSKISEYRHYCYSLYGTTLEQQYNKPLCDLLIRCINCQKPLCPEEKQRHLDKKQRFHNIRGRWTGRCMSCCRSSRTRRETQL

As for `O[C@]12C=C(c3nccc4c3[nH]c3ccccc34)[C@@H]3CCN(CCCC/C=C\CC1)C[C@@]31C[C@@H]3/C=C\CCCCN3[C@H]12` [MANZAMINE A], the Activity with HeLa [1] is 49.1%; in the data set on Ca-Ski, 23.2%; with HeLa [5], 75.9%; in the data set with HeLa [6], 5.1%; in the data set on C-33-A [9] it was 34.2%; in the data set on Keratinocyte, “Non-Toxic”. Also, the Activity is 20.8% with HeLa [13]; “Toxic” with SiHa [15]; 1.8% with C-33-A [17]; 4.2% in the data set with SiHa [19]; 18.3% with C-33-A [20]. Besides, the viability at 4 µM in the data set on C-33-A [2] is 72.7%. Besides, the inhibition entry (in the data set on HeLa [3]; in data set [4]; in data set [7]; in [18]) was “Active” in each case. Further, the Ratio in data set [8] and in data set [14] was 10 each time. Besides, the outcome in the data set on C-33-A [10] and in the data set on C-33-A [11] was inactive. Besides, in data set [12], the median lethal dose (LD50) – broadly, the dose expected to kill half of the subjects tested – is 200 to 300 mg/kg. Further, the IC50 – broadly, the point on the concentration scale where inhibition reaches its midpoint – in the data set on HeLa [16] was found to be 4 µM; in the data set with C-33-A [21], 5.2 µM.
